Measurements published in PMC4277207 (ChemMedChem, 2014).
Like-named read-outs stand apart in the source and are kept apart here.

Tests used:
[1] = tested on: D2-like receptor (D2, D3, and D4); assay: [3H]spiperone binding assay, rat striatal; conditions: ratio of Ki values, rat brain preparation
Method in brief: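 The D2-like assay used [3H]spiperone at 0.2 nM on caudate-putamen membranes at 1.5 mg o.w.w./mL, in agonist-optimised Tris-HCl/KCl/MgCl2/CaCl2 buffer at pH 7.4. Nonspecific binding was set with 1 μM (+)-butaclamol, and KD was 0.4 nM. For two-site curves, the high-affinity Ki is reported. […] Values are means of 3–6 determinations.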

[2] = tested on: D1-like receptor (D1 and D5); assay: [3H]SCH 23390 binding assay, rat striatal membranes; conditions: ratio of Ki values, rat brain preparation
[3] = molecular target: human D3 receptor (Homo sapiens, UniProt P35462); format: cell-based; conditions: hD3-transfected CHOp cells, mitogenesis; for IC50: read-out: Agonist activity: IC50, mean ± SEM of 3–6 determinations
[4] = format: in vitro ADME

Chain of human D3 receptor (P35462 whole entry): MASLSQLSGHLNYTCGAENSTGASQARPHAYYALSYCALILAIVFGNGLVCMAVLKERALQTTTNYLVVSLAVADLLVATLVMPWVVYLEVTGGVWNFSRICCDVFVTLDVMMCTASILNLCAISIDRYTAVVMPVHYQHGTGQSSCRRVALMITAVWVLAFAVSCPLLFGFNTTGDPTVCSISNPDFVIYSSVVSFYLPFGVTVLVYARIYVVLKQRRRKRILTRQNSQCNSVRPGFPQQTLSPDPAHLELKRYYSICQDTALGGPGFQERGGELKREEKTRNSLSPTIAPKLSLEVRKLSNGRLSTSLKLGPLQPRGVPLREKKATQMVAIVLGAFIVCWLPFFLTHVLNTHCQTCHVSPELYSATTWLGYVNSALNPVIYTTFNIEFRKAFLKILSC

| Selectivity D2-like/D3 [1] | Selectivity D1-like/D3 [2] | Compound | other results |
| --- | --- | --- | --- |
| 160 | 44,500 | CCCN(CCC1(O)CC(NC(=O)c2ccccc2OC)C1)[C@H]1CCc2nc(N)sc2C1 (stereo in doubt) [Compound 19, N-(cis-3-(2-(((S)-2-Amino-4,5,6,7-tetrahydrobenzo[d]thiazol-6-yl)(propyl)amino)-ethyl)-3-hydroxycyclobutyl)-2-methoxybenzamide] |  |
| 175 | 49,482 | CCCN(CC[C@]1(O)C[C@H](NC(=O)c2cccc(Cl)c2)C1)[C@H]1CCc2nc(N)sc2C1 (relative stereo) [Compound 13, N-(cis-3-(2-(((S)-2-Amino-4,5,6,7-tetrahydrobenzo[d]thiazol-6-yl)(propyl)-amino)ethyl)-3-hydroxycyclobutyl)-3-chlorobenzamide] |  |
| 414 | 53,684 | CCCN(CC[C@]1(O)C[C@@H](NS(=O)(=O)c2ccc(F)cc2)C1)[C@H]1CCc2nc(N)sc2C1 (relative stereo) [Compound 33, N-(cis-3-(2-(((S)-2-Amino-4,5,6,7-tetrahydrobenzo[d]thiazol-6-yl)(propyl)amino)-ethyl)-3-hydroxycyclobutyl)-4-fluorobenzenesulfonamide] | % of Stimulation compared to Quinpirole as the standard agonist [3]: 100%; functional activity at the human D3 receptor (agonist character) [3]: full D3 agonists; IC50 [3]: 17 ± 4.4 nM |
| 36,956 | 116,521 | CCCN(CCC1(O)CC(NC(=O)c2ccccc2F)C1)[C@H]1CCc2nc(N)sc2C1 (stereo in doubt) [Compound 15, N-(cis-3-(2-(((S)-2-amino-4,5,6,7-tetrahydrobenzo[d]thiazol-6-yl)(propyl)amino)-ethyl)-3-hydroxycyclobutyl)-2-fluorobenzamide] | % of Stimulation compared to Quinpirole as the standard agonist [3]: 100%; functional activity at the human D3 receptor (agonist character) [3]: full D3 agonists; IC50 [3]: 2 ± 0.49 nM |
| 485 | 160,847 | CCCN(CC[C@]1(O)C[C@@H](NS(=O)(=O)c2ccccc2Cl)C1)[C@H]1CCc2nc(N)sc2C1 (relative stereo) [Compound 28, N-(cis-3-(2-(((S)-2-Amino-4,5,6,7-tetrahydrobenzo[d]thiazol-6-yl)(propyl)amino)-ethyl)-3-hydroxycyclobutyl)-2-chlorobenzenesulfonamide] |  |
| 614 | 109,000 | CCCN(CCC1(O)CC(NS(=O)(=O)c2ccccc2F)C1)[C@H]1CCc2nc(N)sc2C1 (stereo in doubt) [Compound 31, N-(cis-3-(2-(((S)-2-Amino-4,5,6,7-tetrahydrobenzo[d]thiazol-6-yl)(propyl)amino)-ethyl)-3-hydroxycyclobutyl)-2-fluorobenzenesulfonamide] |  |
| 301 | 2,662 | CCCN(CCC1(O)CC(NC(=O)c2ccccc2)C1)[C@H]1CCc2nc(N)sc2C1 (stereo in doubt) [Compound 11, N-(cis-3-(2-(((S)-2-Amino-4,5,6,7-tetrahydrobenzo[d]thiazol-6-yl)(propyl)amino)-ethyl)-3-hydroxycyclobutyl)benzamide] |  |
| 157 | 9,751 | CCCN(CCC1(O)CC(NC(=O)c2ccc(Cl)cc2)C1)[C@H]1CCc2nc(N)sc2C1 (stereo in doubt) [Compound 14, N-(cis-3-(2-(((S)-2-Amino-4,5,6,7-tetrahydrobenzo[d]thiazol-6-yl)(propyl)amino)-ethyl)-3-hydroxycyclobutyl)-4-chlorobenzamide] |  |
| 412 | 56,180 | CCCN(CCC1(O)CC(NC(=O)c2ccc(F)cc2)C1)[C@H]1CCc2nc(N)sc2C1 (stereo in doubt) [Compound 17, N-(cis-3-(2-(((S)-2-Amino-4,5,6,7-tetrahydrobenzo[d]thiazol-6-yl)(propyl)amino)-ethyl)-3-hydroxycyclobutyl)-4-fluorobenzamide] |  |
| 205 | 17,654 | CCCN(CCC1(O)CC(NS(=O)(=O)c2ccc(Cl)cc2)C1)[C@H]1CCc2nc(N)sc2C1 (stereo in doubt) [Compound 30, N-(cis-3-(2-(((S)-2-Amino-4,5,6,7-tetrahydrobenzo[d]thiazol-6-yl)(propyl)amino)-ethyl)-3-hydroxycyclobutyl)-4-chlorobenzenesulfonamide] |  |
| 91 | 97,500 | CCCN(CCC1(O)CC(NS(=O)(=O)c2cccc(F)c2)C1)[C@H]1CCc2nc(N)sc2C1 (stereo in doubt) [Compound 32, N-(cis-3-(2-(((S)-2-Amino-4,5,6,7-tetrahydrobenzo[d]thiazol-6-yl)(propyl)amino)-ethyl)-3-hydroxycyclobutyl)-3-fluorobenzenesulfonamide] |  |
| 75 | 800 | CCCN(CC[C@]1(O)C[C@H](NS(=O)(=O)c2ccccc2OC)C1)[C@H]1CCc2nc(N)sc2C1 (relative stereo) [Compound 25, N-(cis-3-(2-(((S)-2-Amino-4,5,6,7-tetrahydrobenzo[d]thiazol-6-yl)(propyl)amino)-ethyl)-3-hydroxycyclobutyl)-2-methoxybenzenesulfonamide] |  |
|  |  | CCCN(CCC1(O)CC(NC(=O)c2ccc3ccccc3c2)C1)[C@H]1CCc2nc(N)sc2C1 (stereo partly shown) [Compound 3] | Percentage remaining of compounds in human liver microsomes ([4]; 0 h): 100%; Percentage remaining of compounds in human liver microsomes ([4]; 5 min): 79.2%; Percentage remaining of compounds in human liver microsomes ([4]; 10 min): 49.9%; Percentage remaining of compounds in human liver microsomes ([4]; 0.25 h): 34.9%; Percentage remaining of compounds in human liver microsomes ([4]; 0.5 h): 11.7%; Percentage remaining of compounds in human liver microsomes ([4]; 1 h): 2.1% |
| 117 | 80,161 | CCCN(CCC1(O)CC(NC(=O)c2ccccc2Cl)C1)[C@H]1CCc2nc(N)sc2C1 (stereo in doubt) [Compound 12, N-(cis-3-(2-(((S)-2-Amino-4,5,6,7-tetrahydrobenzo[d]thiazol-6-yl)(propyl)amino)-ethyl)-3-hydroxycyclobutyl)-2-chlorobenzamide] |  |
| 28 | 27,200 | CCCN(CC[C@]1(O)C[C@@H](NS(=O)(=O)c2cccc(Cl)c2)C1)[C@H]1CCc2nc(N)sc2C1 (relative stereo) [Compound 29, N-(cis-3-(2-(((S)-2-Amino-4,5,6,7-tetrahydrobenzo[d]thiazol-6-yl)(propyl)amino)-ethyl)-3-hydroxycyclobutyl)-3-chlorobenzenesulfonamide] |  |
| 138 | 29,789 | CCCN(CC[C@]1(O)C[C@@H](NC(=O)c2cccc(F)c2)C1)[C@H]1CCc2nc(N)sc2C1 (relative stereo) [Compound 16, N-(cis-3-(2-(((S)-2-Amino-4,5,6,7-tetrahydrobenzo[d]thiazol-6-yl)(propyl)amino)-ethyl)-3-hydroxycyclobutyl)-3-fluorobenzamide] |  |
| 15,208 | 20,000 | CCCN(CCC1(O)CC(NC(=O)c2ccc(-c3noc(C)n3)cc2)C1)[C@H]1CCc2nc(N)sc2C1 (stereo in doubt) [Compound 22, N-(cis-3-(2-(((S)-2-amino-4,5,6,7-tetrahydrobenzo[d]thiazol-6-yl)(propyl)amino)-ethyl)-3-hydroxycyclobutyl)-4-(5-methyl-1,2,4-oxadiazol-3-yl)benzamide] |  |
| 98 | 22,812 | CCCN(CCC1(O)CC(NS(=O)(=O)c2cccc(OC)c2)C1)[C@H]1CCc2nc(N)sc2C1 (stereo in doubt) [Compound 26, N-(cis-3-(2-(((S)-2-Amino-4,5,6,7-tetrahydrobenzo[d]thiazol-6-yl)(propyl)amino)-ethyl)-3-hydroxycyclobutyl)-3-methoxybenzenesulfonamide] |  |
| 65 | 1,631 | CCCN(CCC1(O)CC(NS(=O)(=O)c2ccc(OC)cc2)C1)[C@H]1CCc2nc(N)sc2C1 (stereo in doubt) [Compound 27, N-(cis-3-(2-(((S)-2-Amino-4,5,6,7-tetrahydrobenzo[d]thiazol-6-yl)(propyl)amino)-ethyl)-3-hydroxycyclobutyl)-4-methoxybenzenesulfonamide] |  |
| 3,779 | 61,143 | CCCN(CCC1(O)CC(NC(=O)c2ccc(OC)cc2)C1)[C@H]1CCc2nc(N)sc2C1 (stereo in doubt) [Compound 20, N-(cis-3-(2-(((S)-2-Amino-4,5,6,7-tetrahydrobenzo[d]thiazol-6-yl)(propyl)amino)-ethyl)-3-hydroxycyclobutyl)-4-methoxybenzamide] | t1/2 in human liver microsomes [4]: >1 h; Percentage remaining of compounds in human liver microsomes ([4]; 0 h): 100%; Percentage remaining of compounds in human liver microsomes ([4]; 5 min): 97.7%; Percentage remaining of compounds in human liver microsomes ([4]; 10 min): 94.1%; Percentage remaining of compounds in human liver microsomes ([4]; 0.25 h): 94.0%; Percentage remaining of compounds in human liver microsomes ([4]; 0.5 h): 85.5%; Percentage remaining of compounds in human liver microsomes ([4]; 1 h): 76.7% |
| 19 | 24,516 | CCCN(CCC1(O)CC(NS(=O)(=O)c2ccc(F)c(F)c2)C1)[C@H]1CCc2nc(N)sc2C1 (stereo in doubt) [Compound 35, N-(cis-3-(2-(((S)-2-Amino-4,5,6,7-tetrahydrobenzo[d]thiazol-6-yl)(propyl)amino)-ethyl)-3-hydroxycyclobutyl)-3,4-difluorobenzenesulfonamide] |  |

| Compound | Selectivity D2-like/D3 [1] | Selectivity D1-like/D3 [2] | other results |
| --- | --- | --- | --- |
| CCCN(CCC1(O)CC(NS(=O)(=O)c2ccccc2)C1)[C@H]1CCc2nc(N)sc2C1 (stereo in doubt) [Compound 24, N-(cis-3-(2-(((S)-2-Amino-4,5,6,7-tetrahydrobenzo[d]thiazol-6-yl)(propyl)amino)-ethyl)-3-hydroxycyclobutyl)benzenesulfonamide] | 42 | 30,000 |  |
